Here are results for 1 compound from PubChem BioAssay AID1937 (Sanford-Burnham Center for Chemical Genomics, 2009).

The data set relates to Mouse plasma protein binding, RED dialysis, LC/MS/MS. As to the kind of experiment: fraction bound to mouse plasma proteins – biochemical, rapid equilibrium dialysis, LC/MS/MS, ADME assay, late-stage follow-up (AID 1937). To be noted: stronger effect = higher value. The method in brief: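 System: mouse plasma in RED dialysis device / Medium: PBS pH 7.4 dialysis buffer / Compound dosing: two final plasma concentrations, 1 µM and 10 µM, with 0.1% DMSO / Incubation: dialysis for 4 h at 37 °C with shaking / Signal: LC/MS/MS of both dialysis chambers / Measure: percent bound, from buffer-to-plasma concentration ratio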

Consider `CC1Cc2cc(S(=O)(=O)N3CCN(c4ccc(Cl)cc4)CC3)ccc2N1C(=O)C1CC1` (configuration not stated), for which the plasma protein bound by setting is: (at 1 µM) 99.8%; (bound, at 10 µM) 99.8%.
